Calls of active or inactive are those of the source.
What was measured:
[1] = Dark toxicity in human MCF7 cells assessed as decrease in cell viability after 24 hrs by MTT assay; format: cell-based
Summary of the method: (§1)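 Cells seeded at 10 × 10^3 per well, grown 24 h, then exposed in the dark for 24 h at 37 °C to compound (DMSO stock diluted in medium), top concentration 100 µM. MTT 0.5% added for 4 h, formazan dissolved in DMSO, read at 550 nm. Viability is expressed relative to untreated controls. EC50 comes from a variable-slope sigmoidal fit; quadruplicate wells, mean ± SEM.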

[2] = Dark toxicity in human A2058 cells assessed as decrease in cell viability after 24 hrs by MTT assay; format: cell-based; summary of the method: as §1
[3] = Dark toxicity in human NCTC-2544 cells assessed as decrease in cell viability after 24 hrs by MTT assay; format: cell-based; summary of the method: as §1
[4] = target: Sigma non-opioid intracellular receptor 1 (Cavia porcellus, UniProt Q60492); experiment: Displacement of [3H]-(+)-pentazocine from sigma 1 receptor in guinea pig brain membranes after 150 mins by liquid scintillation counting method; format: cell membranes, Membrane
Summary of the method: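 Separated by filtration on PEI-presoaked GF/B filters, washed with ice-cold buffer, counted by liquid scintillation.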

[5] = target: Sigma intracellular receptor 2 (Homo sapiens, UniProt Q5BJF2); experiment: Displacement of [3H]-DTG from sigma 2 receptor (unknown origin) after 120 mins by liquid scintillation counting method
[6] = Selectivity ratio of Ki for sigma 1 receptor in guinea pig brain membranes to Ki for sigma 2 receptor (unknown origin); format: cell membranes
[7] = Solubility of the compound in water/methanol (1:1) mixture; format: physicochemical; details: buffer
[8] = Stability of the compound in water/methanol (1:1) mixture assessed as nitric oxide release under light irradiation by amperometric detection method; format: physicochemical; details: buffer
MCF7 [9] = experiment: Phototoxicity in human MCF7 cells assessed as decrease in cell viability at 0.01 to 10 uM preincubated for 24 hrs followed by light irradiation for 15 mins by MTT assay; format: functional, cell-based
Summary of the method: (§2)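 Cells preincubated 24 h with graded compound concentrations, medium then replaced with phenol red-free medium. Irradiated 15 min with a 150 W Xe lamp through a 390 nm cutoff filter; untreated cells also irradiated. Viability by MTT (0.5%, 4 h, DMSO, 550 nm) as percent of untreated controls; quadruplicate wells, mean ± SD.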

MCF7 [10] = experiment: Dark toxicity in human MCF7 cells assessed as decrease in cell viability at 0.01 to 10 uM after 24 hrs by MTT assay; format: cell-based; details: mcf7, 24 h
Summary of the method: (§3)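 Dark arm of the light experiments. Cells were seeded at 10 × 10^3 per well, precultured 24 h, then incubated 24 h at 37 °C with graded compound concentrations without irradiation. Viability was read by MTT (0.5%, 4 h, DMSO, 550 nm) as percent of untreated controls; quadruplicate wells, mean ± SD.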

A2058 [11] = experiment: Phototoxicity in human A2058 cells assessed as decrease in cell viability at 1 to 10 uM preincubated for 24 hrs followed by light irradiation for 15 mins by MTT assay; format: functional, cell-based; summary of the method: as §2
NCTC-2544 [12] = experiment: Phototoxicity in human NCTC-2544 cells assessed as decrease in cell viability at 0.01 to 10 uM preincubated for 24 hrs followed by light irradiation for 15 mins by MTT assay; format: cell-based; details: nctc-2544, 0.25 h; summary of the method: as §2
NCTC-2544 [13] = experiment: Dark toxicity in human NCTC-2544 cells assessed as decrease in cell viability at 0.01 to 10 uM after 24 hrs by MTT assay; format: cell-based; details: nctc-2544, 24 h; summary of the method: as §3
[14] = Stability in human MCF7 cells assessed as nitric oxide release under light irradiation at 10 uM preincubated for 24 hrs followed by light irradiation for 15 mins by DCF-DA dye-based fluorescence microscopic method; format: ADME, cell-based; details: mcf7, 0.25 h
Summary of the method: (§4)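 Cells plated on glass coverslips at 50,000, attached overnight, serum-starved 24 h, then treated with compound for 24 h. Loaded with 10 µM DCF-DA for 1 h, washed in PBS, irradiated in phenol red-free medium (Xe lamp, 390 nm cutoff, 15 min). Fixed in 4% PFA and imaged by fluorescence microscopy at 10x and 40x, dark versus light.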

[15] = Stability in human A2058 cells assessed as nitric oxide release under light irradiation at 10 uM preincubated for 24 hrs followed by light irradiation for 15 mins by DCF-DA dye-based fluorescence microscopic method; format: ADME, cell-based; details: a2058, 0.25 h; summary of the method: as §4
MCF7 [16] = experiment: Phototoxicity in human MCF7 cells assessed as decrease in cell viability at 10 to 50 uM preincubated for 24 hrs followed by light irradiation for 15 mins by MTT assay; format: functional, cell-based; summary of the method: as §2
MCF7 [17] = experiment: Dark toxicity in human MCF7 cells assessed as decrease in cell viability at 10 to 50 uM after 24 hrs by MTT assay; format: cell-based; details: mcf7, 24 h; summary of the method: as §3
A2058 [18] = experiment: Phototoxicity in human A2058 cells assessed as decrease in cell viability at 10 to 50 uM preincubated for 24 hrs followed by light irradiation for 15 mins by MTT assay; format: functional, cell-based; summary of the method: as §2
A2058 [19] = experiment: Dark toxicity in human A2058 cells assessed as decrease in cell viability at 10 to 50 uM after 24 hrs by MTT assay; format: cell-based; details: a2058, 24 h; summary of the method: as §3
NCTC-2544 [20] = experiment: Phototoxicity in human NCTC-2544 cells assessed as decrease in cell viability at 10 to 50 uM preincubated for 24 hrs followed by light irradiation for 15 mins by MTT assay; format: cell-based; details: nctc-2544, 0.25 h; summary of the method: as §2
NCTC-2544 [21] = experiment: Dark toxicity in human NCTC-2544 cells assessed as decrease in cell viability at 10 to 50 uM after 24 hrs by MTT assay; format: cell-based; details: nctc-2544, 24 h; summary of the method: as §3
[22] = Stability in human MCF7 cells assessed as nitric oxide release under light irradiation at 50 uM preincubated for 24 hrs followed by light irradiation for 15 mins by DCF-DA dye-based fluorescence microscopic method; format: ADME, cell-based; details: mcf7, 0.25 h; summary of the method: as §4
[23] = Stability in human MCF7 cells assessed as nitric oxide release under light irradiation at 50 uM preincubated for 24 hrs followed by light irradiation for 15 mins by Griess assay; format: ADME, cell-based; details: mcf7, 0.25 h
Summary of the method: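 After 50 µM compound treatment and irradiation (or dark control), cells were pelleted and lysed in hypotonic solution. Supernatant mixed 1:1 with Griess reagent, 30 min at 37 °C in the dark, absorbance read at 545 nm. Normalised to protein content; total nitrite quantified against a sodium nitrite standard.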

[24] = Stability of the compound in water/methanol (1:1) mixture assessed as nitric oxide release under dark condition at 50 uM by amperometric detection method; format: physicochemical; details: buffer
[25] = Stability of the compound in water/methanol (1:1) mixture assessed as nitric oxide release under light irradiation at 50 uM by amperometric detection method; format: physicochemical; details: buffer
A2058 [26] = experiment: Phototoxicity in human A2058 cells assessed as decrease in cell viability at 10 to 25 uM preincubated for 24 hrs followed by light irradiation for 15 mins by MTT assay; format: functional, cell-based
Summary of the method: (§5)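 Cells seeded at 10 × 10^3 per well and grown 24 h. Compound from DMSO stock, diluted in medium, incubated 24 h at 37 °C. Medium then swapped for phenol red-free medium and cells irradiated 15 min (150 W Xe lamp, 390 nm cutoff). MTT (0.5%) for 4 h, formazan in DMSO, OD 550 nm; viability as % of untreated controls. Quadruplicate wells, ≥2 repeats.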

A2058 [27] = experiment: Phototoxicity in human A2058 cells assessed as decrease in cell viability at 50 uM preincubated for 24 hrs followed by light irradiation for 15 mins by MTT assay; format: functional, cell-based; summary of the method: as §5

Chain of Sigma non-opioid intracellular receptor 1 (Q60492 whole entry): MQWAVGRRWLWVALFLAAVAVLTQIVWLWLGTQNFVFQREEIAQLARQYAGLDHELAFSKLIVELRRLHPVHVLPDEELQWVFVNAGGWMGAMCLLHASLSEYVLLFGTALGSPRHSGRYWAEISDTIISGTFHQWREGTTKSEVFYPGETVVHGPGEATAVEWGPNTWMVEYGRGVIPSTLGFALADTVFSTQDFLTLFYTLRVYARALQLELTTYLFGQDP
Chain of Sigma intracellular receptor 2 (Q5BJF2 whole entry): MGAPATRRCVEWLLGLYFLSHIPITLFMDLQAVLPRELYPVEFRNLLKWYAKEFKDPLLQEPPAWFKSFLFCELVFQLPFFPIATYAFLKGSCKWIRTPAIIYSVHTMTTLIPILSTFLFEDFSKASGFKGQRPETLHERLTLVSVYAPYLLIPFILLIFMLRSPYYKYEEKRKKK

Structure (SMILES) | EC50 at 24 h ([1]; read-out: EC50) | EC50 at 24 h ([1]; read-out: pEC50 (converted)) | EC50 at 24 h ([2]; read-out: EC50) | EC50 at 24 h ([2]; read-out: pEC50 (converted)) | EC50 at 24 h ([3]; read-out: EC50) | EC50 at 24 h ([3]; read-out: pEC50 (converted)) | Ki [4] | Ki [5] | Ratio Ki [6] | solubility [7] | Stability [8] | further results
COc1cccc2c1C(=O)c1c(O)c3c(c(O)c1C2=O)C[C@@](O)(C(=O)CO)C[C@@H]3O[C@H]1C[C@H](N)[C@H](O)[C@H](C)O1 [DOXORUBICIN] | 15.3 µM | 15.5 µM | 6.5 µM | 6.46 µM | 32.5 µM | 32.4 µM |  |  |  |  |  | 
O=[N+]([O-])c1ccc(NCCCCN2CCC(Cc3ccccc3)CC2)cc1C(F)(F)F |  |  |  |  |  |  | 0.02 µM | 0.0084 µM | 2.38 | Soluble | Unstable | 
O=[N+]([O-])c1ccc(NCCCCCN2CCC(Cc3ccccc3)CC2)cc1C(F)(F)F | 14.9 µM | 14.8 µM | 14.2 µM | 14.1 µM | 15 µM | 15.1 µM | 0.0404 µM | 0.024 µM | 1.68 | Soluble | Unstable | Activity (MCF7 [9]): Active; Activity (MCF7 [10]): Non-Toxic; Activity (A2058 [11]): Active; Activity (NCTC-2544 [12]): Non-Toxic; Activity (NCTC-2544 [13]): Non-Toxic; Stability [14]: Unstable; Stability [15]: Unstable
COc1cc2c(cc1OC)CN(CCNc1ccc([N+](=O)[O-])c(C(F)(F)F)c1)CC2 | > 100 µM | > 100 µM | > 100 µM | > 100 µM | > 100 µM | > 100 µM | 3.92 µM | 0.0238 µM | 164 | Soluble | Unstable | Activity (MCF7 [16]): Active; Activity (MCF7 [17]): Non-Toxic; Activity (A2058 [18]): inactive; Activity (A2058 [19]): Non-Toxic; Activity (NCTC-2544 [20]): Non-Toxic; Activity (NCTC-2544 [21]): Non-Toxic; Stability [22]: Unstable; Stability [23]: Unstable
COc1cc2c(cc1OC)CN(CCCCNc1ccc([N+](=O)[O-])c(C(F)(F)F)c1)CC2 |  |  |  |  |  |  | 0.0378 µM | 0.023 µM | 1.64 | Soluble | Unstable | 
O=[N+]([O-])c1ccc(NCCCN2CCC(Cc3ccccc3)CC2)cc1C(F)(F)F |  |  |  |  |  |  | 0.0416 µM | 0.0223 µM | 1.87 | Soluble | Unstable | 
COc1cc2c(cc1OC)CN(CCCCCNc1ccc([N+](=O)[O-])c(C(F)(F)F)c1)CC2 | > 100 µM | > 100 µM | > 100 µM | > 100 µM | > 100 µM | > 100 µM | 0.0394 µM | 0.0255 µM | 1.55 | Soluble |  | Stability [24]: Stable; Stability [25]: Unstable; Activity (MCF7 [16]): Active; Activity (NCTC-2544 [20]): Non-Toxic; Activity (NCTC-2544 [21]): Non-Toxic; Stability [22]: Unstable; Stability [23]: Unstable; Activity (A2058 [26]): inactive; Activity (A2058 [27]): Active
COc1cc2c(cc1OC)CN(CCCNc1ccc([N+](=O)[O-])c(C(F)(F)F)c1)CC2 |  |  |  |  |  |  | 0.212 µM | 0.0162 µM | 13.1 | Soluble | Unstable | 
O=[N+]([O-])c1ccc(NCCN2CCC(Cc3ccccc3)CC2)cc1C(F)(F)F |  |  |  |  |  |  | 0.0407 µM | 0.0761 µM | 0.53 | Soluble | Unstable | 
